Tested on: not listed separately
Experiment: Growth inhibition of human HCT15 cells at 10 uM after 48 hrs by SRB assay
Format: functional
Conditions: HCT-15, 48 h, read-out: GI
In short: (§1)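 NCI-60 primary one-dose screen run at the US NCI, with human tumour lines from nine cancer types. Compound added once at 10^-5 M, followed by 48 h incubation. End point was sulforhodamine B protein staining read spectrophotometrically. Result given as percent growth of treated cells against untreated controls, reported as % growth inhibition.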

| Compound | inhibition of growth at 10 µM [%] |
| --- | --- |
| Cc1ccc(C(=O)Nc2ccc(Cl)cc2C(=O)NCc2ccccc2)cc1 | 43 |

Tested on: RPMI-8226
Experiment: Growth inhibition of human RPMI8226 cells at 10 uM after 48 hrs by SRB assay
Format: functional
Conditions: RPMI-8226, 48 h, read-out: GI
In short: as §1

| Compound | inhibition of growth at 10 µM [%] |
| --- | --- |
| Cc1ccc(C(=O)Nc2ccc(Cl)cc2C(=O)NCc2ccccc2)cc1 | 23 |

Tested on: SK-MEL-2
Experiment: Growth inhibition of human SK-MEL-2 cells at 10 uM after 48 hrs by SRB assay
Format: functional
Conditions: SK-MEL-2, 48 h, read-out: GI
In short: as §1

| Compound | inhibition of growth at 10 µM [%] |
| --- | --- |
| Cc1ccc(C(=O)Nc2ccc(Cl)cc2C(=O)NCc2ccccc2)cc1 | 49 |

Tested on: NCI-H322M
Experiment: Growth inhibition of human NCI-H322M cells at 10 uM after 48 hrs by SRB assay
Format: functional
Conditions: read-out: GI
In short: as §1

| Compound | inhibition of growth at 10 µM [%] |
| --- | --- |
| Cc1ccc(C(=O)Nc2ccc(Cl)cc2C(=O)NCc2ccccc2)cc1 | < 10 |

Tested on: not listed separately
Experiment: Growth inhibition of human UACC62 cells at 10 uM after 48 hrs by SRB assay
Format: functional
Conditions: UACC-62, 48 h, read-out: GI
In short: as §1

| Compound | inhibition of growth at 10 µM [%] |
| --- | --- |
| Cc1ccc(C(=O)Nc2ccc(Cl)cc2C(=O)NCc2ccccc2)cc1 | 30 |

Tested on: SNB-75
Experiment: Growth inhibition of human SNB75 cells at 10 uM after 48 hrs by SRB assay
Format: functional
Conditions: SNB-75, 48 h, read-out: GI
In short: as §1

| Compound | inhibition of growth at 10 µM [%] |
| --- | --- |
| Cc1ccc(C(=O)Nc2ccc(Cl)cc2C(=O)NCc2ccccc2)cc1 | 33 |

Tested on: not listed separately
Experiment: Growth inhibition of human NCI-ADR-RES cells at 10 uM after 48 hrs by SRB assay
Format: functional
Conditions: read-out: GI
In short: as §1

| Compound | inhibition of growth at 10 µM [%] |
| --- | --- |
| Cc1ccc(C(=O)Nc2ccc(Cl)cc2C(=O)NCc2ccccc2)cc1 | 28 |

Tested on: Malme-3M
Experiment: Growth inhibition of human MALME-3M cells at 10 uM after 48 hrs by SRB assay
Format: functional
Conditions: read-out: GI
In short: as §1

| Compound | inhibition of growth at 10 µM [%] |
| --- | --- |
| Cc1ccc(C(=O)Nc2ccc(Cl)cc2C(=O)NCc2ccccc2)cc1 | 12 |

Tested on: T47D
Experiment: Growth inhibition of human T47D cells at 10 uM after 48 hrs by SRB assay
Format: functional
Conditions: read-out: GI
In short: as §1

| Compound | inhibition of growth at 10 µM [%] |
| --- | --- |
| Cc1ccc(C(=O)Nc2ccc(Cl)cc2C(=O)NCc2ccccc2)cc1 | < 10 |

Tested on: NCI-H460
Experiment: Growth inhibition of human NCI-H460 cells at 10 uM after 48 hrs by SRB assay
Format: functional
Conditions: NCI-H460, 48 h, read-out: GI
In short: as §1

| Compound | inhibition of growth at 10 µM [%] |
| --- | --- |
| Cc1ccc(C(=O)Nc2ccc(Cl)cc2C(=O)NCc2ccccc2)cc1 | < 10 |

Tested on: SF-268
Experiment: Growth inhibition of human SF268 cells at 10 uM after 48 hrs by SRB assay
Format: functional
Conditions: SF-268, 48 h, read-out: GI
In short: as §1

| Compound | inhibition of growth at 10 µM [%] |
| --- | --- |
| Cc1ccc(C(=O)Nc2ccc(Cl)cc2C(=O)NCc2ccccc2)cc1 | < 10 |

Tested on: MDA-MB-468
Experiment: Growth inhibition of human MDA-MB-468 cells assessed as cell growth at 10 uM after 48 hrs by SRB assay
Format: functional
Conditions: MDA-MB-468, 48 h, read-out: GI
In short: as §1

| Compound | inhibition of growth at 10 µM [%] |
| --- | --- |
| Cc1ccc(C(=O)Nc2ccc(Cl)cc2C(=O)NCc2ccccc2)cc1 | 17 |

Tested on: K562
Experiment: Growth inhibition of human K562 cells at 10 uM after 48 hrs by SRB assay
Format: functional
Conditions: K562, 48 h, read-out: GI
In short: as §1

| Compound | inhibition of growth at 10 µM [%] |
| --- | --- |
| Cc1ccc(C(=O)Nc2ccc(Cl)cc2C(=O)NCc2ccccc2)cc1 | 70 |

Tested on: HCT-116
Experiment: Growth inhibition of human HCT116 cells at 10 uM after 48 hrs by SRB assay
Format: functional
Conditions: HCT-116, 48 h, read-out: GI
In short: as §1

| Compound | inhibition of growth at 10 µM [%] |
| --- | --- |
| Cc1ccc(C(=O)Nc2ccc(Cl)cc2C(=O)NCc2ccccc2)cc1 | 11 |

Tested on: SK-MEL-5
Experiment: Growth inhibition of human SK-MEL-5 cells at 10 uM after 48 hrs by SRB assay
Format: functional
Conditions: SK-MEL-5, 48 h, read-out: GI
In short: as §1

| Compound | inhibition of growth at 10 µM [%] |
| --- | --- |
| Cc1ccc(C(=O)Nc2ccc(Cl)cc2C(=O)NCc2ccccc2)cc1 | 22 |

Tested on: not listed separately
Experiment: Growth inhibition of human MOLT4 cells at 10 uM after 48 hrs by SRB assay
Format: functional
Conditions: MOLT-4, 48 h, read-out: GI
In short: as §1

| Compound | inhibition of growth at 10 µM [%] |
| --- | --- |
| Cc1ccc(C(=O)Nc2ccc(Cl)cc2C(=O)NCc2ccccc2)cc1 | 49 |

Tested on: COLO 205
Experiment: Growth inhibition of human COLO205 cells at 10 uM after 48 hrs by SRB assay
Format: functional
Conditions: COLO 205, 48 h, read-out: GI
In short: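 NCI primary one-dose screen. A single concentration of 10^-5 M was added to the cell culture, followed by 48 h incubation and an SRB protein-dye endpoint read spectrophotometrically. Results are growth percentage relative to untreated control cells, reported as % growth inhibition.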

| Compound | inhibition of growth at 10 µM [%] |
| --- | --- |
| Cc1ccc(C(=O)Nc2ccc(Cl)cc2C(=O)NCc2ccccc2)cc1 | < 10 |

Tested on: SN12C
Experiment: Growth inhibition of human SN12C cells at 10 uM after 48 hrs by SRB assay
Format: functional
Conditions: read-out: GI
In short: as §1

| Compound | inhibition of growth at 10 µM [%] |
| --- | --- |
| Cc1ccc(C(=O)Nc2ccc(Cl)cc2C(=O)NCc2ccccc2)cc1 | < 10 |

Tested on: SNB-19
Experiment: Growth inhibition of human SNB19 cells at 10 uM after 48 hrs by SRB assay
Format: functional
Conditions: SNB-19, 48 h, read-out: GI
In short: as §1

| Compound | inhibition of growth at 10 µM [%] |
| --- | --- |
| Cc1ccc(C(=O)Nc2ccc(Cl)cc2C(=O)NCc2ccccc2)cc1 | < 10 |

Source: ChEMBL document CHEMBL3259728, “Design, synthesis and biological evaluation of some novel substituted quinazolines as antitumor agents” (2014)
